Source: ChEMBL document CHEMBL3751704, “Diarylthiophenes as inhibitors of the pore-forming protein perforin” (Bioorg Med Chem Lett, 2016)
Calls of active or inactive are those of the source. No cut-off for these calls is given here.

Target: T1, Perforin-1 (Homo sapiens) (UniProt P14222)
T1 sequence (whole entry): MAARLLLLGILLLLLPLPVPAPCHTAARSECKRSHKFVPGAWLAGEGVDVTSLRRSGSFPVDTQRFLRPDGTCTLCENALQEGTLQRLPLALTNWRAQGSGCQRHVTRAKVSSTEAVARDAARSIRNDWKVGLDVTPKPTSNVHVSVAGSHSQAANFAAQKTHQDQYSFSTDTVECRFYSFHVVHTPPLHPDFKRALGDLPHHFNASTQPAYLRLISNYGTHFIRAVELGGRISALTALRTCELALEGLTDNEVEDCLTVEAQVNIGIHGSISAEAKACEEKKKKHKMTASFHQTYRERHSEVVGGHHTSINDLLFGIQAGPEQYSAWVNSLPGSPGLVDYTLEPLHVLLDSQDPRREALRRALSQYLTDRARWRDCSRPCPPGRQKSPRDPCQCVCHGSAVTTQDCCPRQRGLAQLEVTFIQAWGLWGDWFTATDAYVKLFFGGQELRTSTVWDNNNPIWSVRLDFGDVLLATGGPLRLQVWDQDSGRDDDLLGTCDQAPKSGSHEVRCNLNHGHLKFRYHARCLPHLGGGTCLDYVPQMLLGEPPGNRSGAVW
Experiment: Inhibition of perforin released from human KHYG-1 NK cells assessed as inhibition of perforin mediated lysis of human K562 cells at 20 uM by measuring 51Cr release incubated for 20 mins by gamma counting analysis relative to control
Format: cell-based
Details: in the assay text read “incubated for 30 mins” for “incubated for 20 mins”
Method in brief: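 KHYG-1 human NK effector cells preincubated with inhibitor (20 μM) in medium for 30 min at room temperature. 51Cr-labelled K562 leukaemia target cells then added and incubated 4 h at 37 °C. Lysis read as 51Cr release. Percent inhibition calculated against untreated control.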

CS(=O)(=O)Nc1ccc(-c2ccc(-c3ccc4c(c3)COC4=O)s2)cc1
inhibition: inactive
